# Test results reported in ChEMBL document CHEMBL1149110, “Identification of 2-[2-[2-(5-bromo-2- methoxyphenyl)-ethyl]-3-fluorophenyl]-4,5-dihydro-1H-imidazole (ML00253764), a small molecule melanocortin 4 receptor antagonist that effectively reduces tumor-induced weight loss in a mouse model” (J Med Chem, 2004).
# What was measured:
# [1] = organism: Mus musculus; assay: Functional antagonism measured by inhibition of cAMP production induced by [NDP]-R-MSH in a whole cell assay in mice
# In short: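 Whole-cell functional assay measuring inhibition of cAMP production stimulated by [NDP]-α-MSH. Values are averages of at least three measurements, reported ± SD.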
# [2] = molecular target: Melanocortin receptor 4 (Mus musculus, UniProt P56450); assay: Competition binding affinity at mice melanocortin 4 receptor using [125I][NDP]-R-MSH as radioligand in a membrane filtration assay; assay type: cell membranes
# In short: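 Membrane filtration competition binding at MC4R with 125I-[NDP]-α-MSH as radioligand. Values are averages of at least three measurements, reported ± SD.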
# Chain of Melanocortin receptor 4 (P56450 whole entry): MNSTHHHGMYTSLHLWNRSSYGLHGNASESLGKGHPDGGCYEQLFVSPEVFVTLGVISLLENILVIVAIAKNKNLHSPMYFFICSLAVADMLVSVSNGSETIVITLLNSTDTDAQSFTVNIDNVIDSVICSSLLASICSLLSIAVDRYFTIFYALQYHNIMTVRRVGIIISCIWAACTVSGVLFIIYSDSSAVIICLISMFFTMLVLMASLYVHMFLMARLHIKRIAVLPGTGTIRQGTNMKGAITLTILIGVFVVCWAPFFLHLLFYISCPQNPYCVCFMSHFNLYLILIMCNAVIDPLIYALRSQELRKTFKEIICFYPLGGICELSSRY
SMILES,IC50 [1] [µM],Ki [2] [µM]
COc1ccc(Br)cc1CCc1ccccc1C1=NCCN1,0.45,0.039
Fc1cccc(Cl)c1CSc1ccccc1C1=NCCCN1,,2.7
COc1ccc(Br)cc1CSc1ccccc1C1=NCCCN1,0.27,0.067
Fc1cccc(F)c1CSc1ccccc1C1=NCCCN1,,15.8
COc1ccc(Br)cc1CCc1ccccc1C1=NCCCN1,0.28,0.22
COc1ccc(Br)cc1CCc1c(F)cccc1C1=NCCN1,,0.16
Clc1cc(CSc2ccccc2C2=NCCCN2)c(Cl)s1,,2.2
